Assay results reported in publication PMC5509056 (FEBS letters, 2017).

Tests used:
[1] = system: rat hippocampus membranes; assay: Agonist-stimulated [^35S]GTPγS binding in rat hippocampus membranes; type: biochemical, rat (Wistar)
[2] = system: supraoptic nucleus (SON) neurons; μ receptor; assay: Whole cell patch clamp, evoked outward / holding current in SON neurons; type: cell-based, rat (Sprague Dawley); conditions: for holding current response in SON: 1 μM, six cells in the SON
[3] = system: rostral supraoptic nucleus (SON) cells; assay: Spontaneous firing rate; type: cell-based, rat (Sprague Dawley); conditions: 1 μM, six cells in the SON
Outline: (§1)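 Coronal hypothalamic slices (250 μm) came from halothane-anaesthetised 20–24-day-old rats, cut in ice-cold sucrose ACSF and warmed to 35°C over 30 min. Slices were held submerged in 32°C ACSF (MgCl2 1.2, CaCl2 2.4 mM) gassed with 95% O2/5% CO2. Neurons were visualised by IR-DIC and patched with 5–8 MΩ pipettes (K-gluconate internal, pH 7.2) for whole-cell current and/or voltage clamp.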

[4] = system: suprachiasmatic nucleus (SCN) cells; assay: Whole cell patch clamp, holding current in SCN neurons; type: cell-based, rat (Sprague Dawley); conditions: 1 μM, six cells in the SCN
[5] = system: suprachiasmatic nucleus (SCN) cells; assay: Spontaneous firing rate; type: cell-based, rat (Sprague Dawley); conditions: 1 μM, six cells in the SCN
Outline: as §1

mu-opioid receptor (MOR) = conditions: endomorphins EM1 and EM2; ref [5], [6], [7]; cited from earlier work

Compound	holding current response in SON [2]	SFR response in SON [3]	holding current response in SCN [4]	SFR response in SCN [5]	binding affinity and selectivity to MOR (in words) (mu-opioid receptor (MOR))	other results
C=CCN1CC[C@]23c4c5ccc(O)c4O[C@H]2C(=O)CC[C@@]3(O)[C@H]1C5 [naloxone, reference compound]	–	–	–	–	–	inhibition of agonist effect of Mx-1 in promoting incorporation of γ-GTP ([1]; naloxone saturating concentrations (10 μM) with Mx-1): inhibited the agonist effect of Mx-1
CTOP [reference compound]	–	–	–	–	–	Mx-1 evoked current amplitude in presence of CTOP ([2]; CTOP 100 nM added to bath with 100 nM Mx-1, six SON neurons): 3.8 ± 2.0 pA
NH2-PPPRSPYSGKGLGPGNLLHSALLPIHCICLC-COO^- [Mx-3]	no measurable difference	no measurable difference	no measurable difference	no measurable difference	–	agonist-stimulated activity of Mx-3 compared with Mx-1 ([1]; [^35S]GTPγS, rat hippocampus membranes, comparison with Mx-1, discussion): greater than that displayed by Mx-1; [^35S]GTPγS binding at high concentrations (decrease) ([1]; high concentrations, for Mx-1: 1.2, 2.4 and 4.8 μM): not observed
NH2-TSRTDGTQS-COO^- [Mx-2]	no measurable difference	no measurable difference	no measurable difference	no measurable difference	–	–
Tyr-Pro-Phe-Phe-NH2 [EM2]	–	–	–	–	high binding affinity and selectivity to the mu-opioid receptor	–
Tyr-Pro-Trp-Phe-NH2 [EM1]	–	–	–	–	high binding affinity and selectivity to the mu-opioid receptor	–
